Source: ChEMBL document CHEMBL3792275 (Bioorg Med Chem Lett, 2016)
pIC50: −log10 of the molar value. Active and inactive are the calls of the source. The rule behind the calls is not given here.

Legend:
[1] = molecular target: 72 kDa type IV collagenase (Homo sapiens, UniProt P08253); test: Inhibition of human recombinant MMP2 using Mca-Pro-Leu-Gly-Leu-Dpa-Ala-Arg-NH2 as substrate preincubated for 60 mins followed by substrate addition by fluorimetric analysis
[2] = molecular target: Matrix metalloproteinase-9 (Homo sapiens, UniProt P14780); test: Inhibition of human recombinant MMP9 using Mca-Pro-Leu-Gly-Leu-Dpa-Ala-Arg-NH2 as substrate preincubated for 60 mins followed by substrate addition by fluorimetric analysis
Matrix metalloproteinase-9, sequence (P14780 whole entry): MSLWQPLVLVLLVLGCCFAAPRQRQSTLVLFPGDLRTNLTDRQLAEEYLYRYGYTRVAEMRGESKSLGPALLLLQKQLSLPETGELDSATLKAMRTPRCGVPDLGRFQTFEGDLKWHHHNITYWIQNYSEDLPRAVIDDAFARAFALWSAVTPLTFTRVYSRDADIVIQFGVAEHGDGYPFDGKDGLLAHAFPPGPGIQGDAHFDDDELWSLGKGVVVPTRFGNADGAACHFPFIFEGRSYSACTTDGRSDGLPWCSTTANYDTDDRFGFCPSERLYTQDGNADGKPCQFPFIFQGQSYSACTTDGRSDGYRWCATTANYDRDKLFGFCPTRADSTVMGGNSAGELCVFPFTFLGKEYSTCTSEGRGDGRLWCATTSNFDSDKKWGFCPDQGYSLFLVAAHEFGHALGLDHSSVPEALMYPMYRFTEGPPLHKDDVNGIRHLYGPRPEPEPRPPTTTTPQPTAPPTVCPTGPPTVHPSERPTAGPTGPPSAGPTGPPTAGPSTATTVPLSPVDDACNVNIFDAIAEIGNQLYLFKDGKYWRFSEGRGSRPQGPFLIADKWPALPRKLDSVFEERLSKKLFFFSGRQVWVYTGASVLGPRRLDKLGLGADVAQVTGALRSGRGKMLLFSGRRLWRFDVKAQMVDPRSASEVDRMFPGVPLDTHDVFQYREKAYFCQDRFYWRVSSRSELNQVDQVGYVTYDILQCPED

[3] = molecular target: MMP-2/MMP-9 (Homo sapiens) (UniProt P08253+P14780); test: Selectivity ratio of IC50 for human recombinant MMP9 to IC50 for human recombinant MMP2
In short: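 IC50 values against MMP-2 and MMP-9 were each measured by a fluorimetric enzyme assay, with a reference inhibitor run alongside as positive control. The selectivity ratio is the MMP-9 IC50 divided by the MMP-2 IC50.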

[4] = AUC (0 to 24 hrs) in Sprague-Dawley rat at 10 mg/kg, iv by LC-MS/MS method; type: ADME, organism-based; set-up: time < 24 hr, dose 10 mg/kg, route intravenous; settings: in vivo
[5] = AUC (0 to infinity) in Sprague-Dawley rat at 10 mg/kg, iv after 15 mins to 24 hrs by LC-MS/MS method; type: ADME, organism-based; set-up: dose 10 mg/kg, time infinity, route intravenous; settings: in vivo
[6] = Apparent volume of distribution in Sprague-Dawley rat at 10 mg/kg, iv after 15 mins to 24 hrs by LC-MS/MS method; type: ADME, organism-based; settings: in vivo, read-out: Vz (converted)
In short: (§1)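 Sprague-Dawley rats were dosed at 10 mg/kg, either intravenously or orally. AUC0-24h, AUC0-∞, Vz, t1/2z and CLz were derived for each route.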

[7] = Terminal half life in Sprague-Dawley rat at 10 mg/kg, iv by LC-MS/MS method; type: ADME, organism-based; settings: in vivo, read-out: beta t1/2 (converted); in short: as §1
[8] = Apparent clearance in Sprague-Dawley rat at 10 mg/kg, iv after 15 mins to 24 hrs by LC-MS/MS method; type: ADME, organism-based; settings: in vivo, read-out: CL(app) (converted); in short: as §1
[9] = Oral bioavailability in Sprague-Dawley rat at 10 mg/kg by LC-MS/MS method; type: ADME, organism-based; settings: in vivo
[10] = Lipid-water partition coefficient, logP of compound; type: physicochemical
[11] = AUC (0 to 24 hrs) in Sprague-Dawley rat at 10 mg/kg, po by LC-MS/MS method; type: ADME, organism-based; set-up: dose 10 mg/kg, time < 24 hr, route oral; settings: in vivo
[12] = AUC (0 to infinity) in Sprague-Dawley rat at 10 mg/kg, po after 15 mins to 24 hrs by LC-MS/MS method; type: ADME, organism-based; set-up: dose 10 mg/kg, route oral, time infinity; settings: in vivo
[13] = tested on: Rattus norvegicus; test: Apparent volume of distribution in Sprague-Dawley rat at 10 mg/kg, po after 15 mins to 24 hrs by LC-MS/MS method; type: ADME, organism-based; settings: in vivo; in short: as §1
[14] = Terminal half life in Sprague-Dawley rat at 10 mg/kg, po by LC-MS/MS method; type: ADME, organism-based; settings: in vivo, read-out: beta t1/2 (converted); in short: as §1
[15] = Apparent clearance in Sprague-Dawley rat at 10 mg/kg, po after 15 mins to 24 hrs by LC-MS/MS method; type: ADME, organism-based; settings: in vivo, read-out: CL(app) (converted); in short: as §1
[16] = tested on: HEY; test: Antiinvasive activity in human HEY cells assessed as reduction in number of cells invading matrigel membrane after 24 hrs by crystal violet staining-based Transwell assay; type: functional, cell-based
In short: (§2)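 Human ovarian cancer HEY cells were tested in a matrigel-based Transwell invasion assay, with cells invading the matrigel membrane and migrating from the upper to the lower chamber. Treatment was at 12.5, 25 and 50 µM for 24 h, with a DMSO control. Cells per view were counted after crystal violet staining. Treated groups were compared with control by t test.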

[17] = tested on: HEY; test: Antiinvasive activity in human HEY cells assessed as reduction in number of cells invading matrigel membrane at 50 uM after 24 hrs by crystal violet staining-based Transwell assay; type: functional; set-up: scale not given: the % may be the effect or the level left; in short: as §2
[18] = tested on: HEY; test: Cytotoxicity against human HEY cells at 6.25 to 100 uM after 48 hrs by MTT assay relative to control; type: cell-based
In short: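 HEY cell viability was measured by MTT assay after exposure to 6.25–100 µM, with DMSO as control. Medium was checked by microscope for solid particles.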

[19] = tested on: HEY; test: Antimigratory activity in human HEY cells after 24 hrs by crystal violet staining-based Transwell assay; type: functional, cell-based; in short: as §2
[20] = tested on: HEY; test: Antimigratory activity in human HEY cells at 50 uM after 24 hrs by crystal violet staining-based Transwell assay; type: functional; in short: as §2

72 kDa type IV collagenase, sequence (P08253 whole entry): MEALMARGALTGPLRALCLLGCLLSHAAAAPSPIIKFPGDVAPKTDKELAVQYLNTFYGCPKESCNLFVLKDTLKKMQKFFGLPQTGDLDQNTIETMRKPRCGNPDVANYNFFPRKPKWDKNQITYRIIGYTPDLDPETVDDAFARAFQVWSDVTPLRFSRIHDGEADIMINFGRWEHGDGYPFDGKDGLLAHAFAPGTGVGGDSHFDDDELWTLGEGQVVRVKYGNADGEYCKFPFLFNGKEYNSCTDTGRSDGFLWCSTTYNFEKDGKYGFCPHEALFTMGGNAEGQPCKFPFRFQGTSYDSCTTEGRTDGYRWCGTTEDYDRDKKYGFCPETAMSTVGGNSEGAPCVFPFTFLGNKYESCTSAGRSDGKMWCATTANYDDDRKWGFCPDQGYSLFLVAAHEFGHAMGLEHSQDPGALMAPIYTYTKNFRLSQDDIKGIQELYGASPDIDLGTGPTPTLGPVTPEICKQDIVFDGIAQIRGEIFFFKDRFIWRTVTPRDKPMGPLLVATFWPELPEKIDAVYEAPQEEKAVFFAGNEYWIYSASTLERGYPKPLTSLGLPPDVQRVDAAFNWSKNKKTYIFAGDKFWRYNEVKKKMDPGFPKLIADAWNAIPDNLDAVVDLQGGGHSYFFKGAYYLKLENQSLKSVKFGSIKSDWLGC

pIC50 [1]	pIC50 [2]	Ratio IC50 [3]	Structure (SMILES)	other results
< 5.00	5.14	inactive	CNC(=O)[C@H](Cc1c[nH]c2ccccc12)NC(=O)[C@@H](CC(=O)Nc1ccc(C)cc1N)CC(C)C	–
< 5.00	< 5.00	inactive	CNC(=O)[C@H](Cc1c[nH]c2ccccc12)NC(=O)[C@@H](CC(=O)Nc1ccc(C(=O)c2ccccc2)cc1N)CC(C)C	–
–	–	–	CNC(=O)[C@H](Cc1c[nH]c2ccccc12)NC(=O)[C@@H](CC(=O)NO)CC(C)C [ILOMASTAT]	AUC(0-t) at 24 h [4]: 2510 ng·h/mL; AUC(0-inf) [5]: 2510 ng·h/mL; Vd [6]: 1.43 L/kg; half-life [7]: 0.25 h; clearance [8]: 66.5 mL/min/kg; bioavailability [9]: 0%; logP [10]: 1.04
8.69	7.87	6.59	CNC(=O)[C@H](Cc1c[nH]c2ccccc12)NC(=O)[C@@H](CC(=O)Nc1cccc(N)c1)CC(C)C	–
7.66	7.56	1.25	CNC(=O)[C@H](Cc1c[nH]c2ccccc12)NC(=O)[C@@H](CC(=O)Nc1ccc(Br)cc1N)CC(C)C	–
< 5.00	< 5.00	inactive	CNC(=O)[C@H](Cc1c[nH]c2ccccc12)NC(=O)[C@@H](CC(=O)Nc1ccc(C(F)(F)F)cc1N)CC(C)C	–
9.72	5.80	8310	CNC(=O)[C@H](Cc1c[nH]c2ccccc12)NC(=O)[C@@H](CC(=O)Nc1ccccc1N)CC(C)C	AUC(0-t) at 24 h [4]: 3070 ng·h/mL; AUC(0-inf) [5]: 3210 ng·h/mL; Vd [6]: 35.8 L/kg; half-life [7]: 7.88 h; clearance [8]: 52.2 mL/min/kg; AUC(0-t) at 24 h [11]: 36.2 ng·h/mL; AUC(0-inf) [12]: 140 ng·h/mL; Vz [13]: 579.41 L/kg; half-life [14]: 5.64 h; CL/F [15]: 1190 mL/min/kg; Activity [16]: Dose-dependent effect; Activity [17]: 84.6%; Activity [18]: Non-toxic; Activity [19]: Dose-dependent effect; Activity [20]: 84.6%; bioavailability [9]: 4%; logP [10]: 1.91
< 5.00	6.81	inactive	CNC(=O)[C@H](Cc1c[nH]c2ccccc12)NC(=O)[C@@H](CC(=O)Nc1ccccc1NC(C)=O)CC(C)C	–
8.66	8.11	3.52	CNC(=O)[C@H](Cc1c[nH]c2ccccc12)NC(=O)[C@@H](CC(=O)Nc1ccc(F)cc1N)CC(C)C	–
